Experimental data reported in ChEMBL document CHEMBL1123255, “Synthesis of Pro-Leu-Gly-NH2 analogues modified at the prolyl residue and evaluation of their effects on the receptor binding activity of the central dopamine receptor agonist, ADTN” (J Med Chem, 1986).
Square brackets hold non-standard residues; d marks the D form. Peptide text beside a SMILES is read from it. pGlu = O=C1CC[C@@H](C(=O)O)N1; Pip = O=C(O)[C@@H]1CCCCN1; Thz = O=C(O)[C@@H]1CSCN1; Aze = O=C(O)[C@@H]1CCN1

Columns and labels:
Assay type in all cases: protein assay
[1] = biological target: T1, Dopamine receptor (Bos taurus) (UniProt Q95136+P20288); assay: Compound was tested for enhancement of the binding of [3H]ADTN to dopamine receptors at concentration of 1 nM
How it was run: (§1)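 Bovine caudate homogenized in 50 mM Tris-HCl pH 7.7, centrifuged twice at 40000g, resuspended in 50 mM Tris pH 7.1 with 0.1% ascorbate, 120 mM NaCl, 5 mM KCl, 2 mM CaCl2, 10 μM pargyline. 0.4-0.6 mg protein, 8 nM [3H]ADTN, peptide at 1, 10 or 100 nM; 10 min, 37 °C, triplicate; GF/B filtration, scintillation counting. Specific binding defined with 1 μM (d)-butaclamol; % enhancement over no-drug basal.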

[2] = biological target: T1, Dopamine receptor (Bos taurus); assay: Compound was tested for enhancement of the binding of [3H]ADTN to dopamine receptors at concentration of 100 nM; how it was run: as §1
[3] = biological target: T1, Dopamine receptor (Bos taurus); assay: Compound was tested for enhancement of the binding of [3H]-ADTN to dopamine receptors at concentration of 10 nM; how it was run: as §1

| Structure (SMILES) | Enhancement [1] | Enhancement [2] | Enhancement [3] |
| --- | --- | --- | --- |
| CC(C)C[C@H](NC(=O)[C@@H]1C=CCN1)C(=O)NCC(N)=O | 12.4% | 55% | 40% |
| CC(C)C[C@H](NC(=O)[C@H]1C=CCN1)C(=O)NCC(N)=O | 9.5% | 14.4% | 13% |
| CC(C)C[C@H](NC(=O)[C@@H]1CCN1)C(=O)NCC(N)=O (H-[Aze]-Leu-Gly-NH2) | 19% | 42% | 40% |
| CC(C)C[C@H](NC(=O)[C@@H]1CCCN1)C(=O)NCC(N)=O (stereo in doubt; 1) | 16% | 46.2% | 28% |

Other lines, results leading:

| Enhancement [1] | Enhancement [2] | Enhancement [3] | Structure (SMILES) |
| --- | --- | --- | --- |
| 17% | 58.7% | 38.7% | CC(C)C[C@H](NC(=O)[C@@H]1CCCCN1)C(=O)NCC(N)=O (H-[Pip]-Leu-Gly-NH2) |
| 7% | 9.5% | 8.5% | CC(C)C[C@H](NC(=O)[C@@H]1CSCN1)C(=O)NCC(N)=O (H-[Thz]-Leu-Gly-NH2) |
| 13.5% | 36.4% | 26.5% | CC(C)C[C@H](NC(=O)[C@@H]1CCC(=O)N1)C(=O)NCC(N)=O ([pGlu]-Leu-Gly-NH2) |
| 18% | 33% | 25% | CC(C)C[C@H](NC(=O)[C@@H]1CCCN1)C(=O)NCC(N)=O (stereo in doubt; 2) |
